Experiments:
[1] = Stability in phosphate buffer; assay type: physicochemical; details: phosphate buffer pH 7.4, 37 °C
Neutrophil granulocytes = test: Neutrophil granulocyte respiratory burst; assay type: cell-based; details: relative to ingenol disoxate
Outline: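 Human neutrophils isolated from buffy coats by sedimentation, Lymphoprep density centrifugation and erythrocyte lysis. Plated at 2.5 × 10^5 cells/well in HBSS with Ca2+/Mg2+, 0.1% BSA and 5 mM glucose. Titrated test compound premixed with 10 µM hydroethidine for 40 min at ambient temperature; fluorescence ex 485/em 579 nm.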

[2] = test system: IL-8 release from primary epidermal keratinocytes; test: Keratinocyte IL-8 release; assay type: cell-based, human; details: relative to ingenol disoxate
Outline: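 Primary adult human epidermal keratinocytes seeded at 1 × 10^4 cells/well in serum-free EpiLife with HKGS, overnight at 37 °C. Titrated test compound applied for 6 h. Secreted IL-8 measured by MSD 4-spot plates or HTRF. The EC50 is the concentration giving 50% of the maximum reached by a reference ingenol ester, from four experiments.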

[3] = test system: keratinocyte differentiation markers (INVL, TGM1, FLG, LOR) in primary human epidermal keratinocytes; test: Real-time quantitative PCR of keratinocyte differentiation markers; assay type: cell-based
Outline: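 Primary human epidermal keratinocytes in low-calcium EpiLife (0.06 mM CaCl2) were given 100 nM test compound for 72 h, with or without 500 nM bisindolylmaleimide I for 30 min beforehand. High-calcium medium (1.8 mM) served as the differentiation reference. KRT1, KRT10, INVL, TGM1, FLG and LOR measured by qPCR, normalised to PPIA, RPLP0, GAPDH and TBP and expressed relative to vehicle. Two donors.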

[4] = cited from earlier work
[5] = Local skin reaction in guinea pigs; assay type: in vivo, guinea pig; details: single topical application, 0.015% and 0.05% gel; hairless guinea pigs
Outline: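 Seven female IAF hairless guinea pigs (Crl:HA-Hr Hr) received 10 µL of 0.015% or 0.05% gel, or vehicle, on five 2 cm2 flank fields, one condition per field. LSR was scored daily for up to 4 days as a composite of edema, erythema, ulceration and subcutaneous bleeding. Four animals were killed at 24 h for 4 mm punch biopsies and H&E sections.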

[6] = test system: primary epidermal keratinocytes; test: Keratinocyte viability and caspase 3/7 activation; assay type: cell-based, human; details: growth-arresting concentrations (100 nM and above); 72 h
UV-induced skin tumors = test: UV-induced skin cancer mouse model; assay type: in vivo; details: two consecutive days
B16 melanoma = B16 melanoma mouse model; assay type: in vivo; details: 0.1% in hydroalcoholic gel, topical, two consecutive days; at 3 months
Outline: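 Female C57BL/6J mice aged 8–10 weeks received 5 × 10^5 B16 cells intradermally in the flank. Once nodules were visible, tumours were measured by caliper (volume […]) and mice split into cohorts of 8–10 with equal volumes. Treatment was topical, 20 µL of 0.1% hydroalcoholic gel on two consecutive days. The endpoint was a tumour above 250 mm3 or ulceration.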

[7] = test system: primary epidermal keratinocytes; test: Keratinocyte proliferation; assay type: cell-based, human; details: concentrations from 100 nM to 10 µM; 72 h
Outline: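 Primary adult human epidermal keratinocytes (log phase) at 4 × 10^3 cells/well in serum-free EpiLife with HKGS, overnight at 37 °C. Exposed to titrated test compound for 72 h. Proliferation read as DNA content with CyQUANT Direct stain. Percent inhibition normalised to 1 µM geldanamycin.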

Distribution coefficient = assay type: physicochemical; details: octanol/citrate buffer, pH 3
[8] = Skin penetration in a Franz chamber diffusion set-up; assay type: in vitro ADME, human; details: 21 h
Outline: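 Full-thickness human abdominal skin in vertical Franz cells (2 cm orifice, nine cells per treatment) at 32 °C, with stirred EpiLife plus keratinocyte supplement as receptor. 0.1% w/v hydroalcoholic gel applied for 21 h. Surface excess removed, stratum corneum tape-stripped 12 times, then epidermis and dermis heat-separated and quantified. LOQ 3 ng/biopsy; Mann–Whitney comparison.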

[9] = First tier chemical stability assessment in aqueous buffer; assay type: physicochemical; details: aqueous buffer pH 7.4; 16 h, room temperature
[10] = Stability in hydroalcoholic gel; assay type: physicochemical; details: for Largest single impurity (5-isomer re-arrangement product): 0.05% w/v gel, 25 °C/60%RH
Outline: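 Hydroalcoholic gel at pH 2.8 in citrate buffer, containing benzyl alcohol and isopropanol. For assay, 0.4 g gel was dispersed in 0.1% phosphoric acid/acetonitrile 50:50 and diluted to 10.0 mL. Reverse-phase UHPLC on an HSS C18 column with a 50–95% acetonitrile gradient and UV at 220 nm, against an external reference standard. Run in duplicate.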

CCc1noc(CC)c1C(=O)OCC1=CC2C(=O)C3(C=C(C)C(O)C3(O)C1O)C(C)CC1C2C1(C)C (stereo not shown) [compound 9, Ingenol-20-(3,5-Diethylisoxazole-4-Carboxylate)]
stability over time ([1]; 24 h): did not change over time
fold less potent in neutrophil activation assay (Neutrophil granulocytes): at least 150 fold
fold less potent in IL-8 release assay [2]: at least 150 fold

CN(C)CCCn1cc(C2=C(c3c[nH]c4ccccc34)C(=O)NC2=O)c2ccccc21 [bisindolylmaleimide-1, bisindolylmaleimide I]
effect of pretreatment on marker induction by ingenol derivatives ([3]; 500 nM, 30 min pre-incubation before 100 nM ingenol derivatives): abolished

CC1=C[C@]23C(=O)[C@@H](C=C(CO)[C@@H](O)[C@]2(O)[C@H]1O)[C@H]1[C@@H](C[C@H]3C)C1(C)C [Ingenol]
biological activity [4]: lacks biological activity

C/C=C(/C)C(=O)O[C@H]1C(C)=C[C@]23C(=O)[C@@H](C=C(CO)[C@@H](O)[C@]12O)[C@H]1[C@@H](C[C@H]3C)C1(C)C [Ingenol mebutate, Ingenol 3-Angelate]
local skin reaction (LSR) [5]: robust LSR response
time of peak local skin reaction [5]: 24 h
cytotoxicity or apoptosis (viability, caspase 3/7) [6]: No signs of cytotoxicity or apoptosis
antitumor effect (UV-induced skin tumors; 0.05% gel): slightly weaker effect
antitumor effect (UV-induced skin tumors; 0.1% gel): comparable effect
tumor clearance (UV-induced skin tumors; topical gel, SKH1 mice, largely maintained 5 weeks post treatment): more than 50%
animals remaining tumor free (overall tumor free survival) (B16 melanoma): 45%
growth inhibition [7]: Total growth inhibition without obvious signs of toxicity
transcription of intermediate (INVL) and late (TGM1, FLG, LOR) keratinocyte differentiation markers ([3]; 100 nM, 72 h, low calcium medium): stimulated transcription
logD at 24 h (Distribution coefficient): 3.5
epidermal relative to dermal concentration ([8]; 0.1% gel): more than 100 fold
Dermal exposure level ([8]; 0.1% in hydroalcoholic gel, topical): 364 ± 64 nM
epidermal concentration level ([8]; 0.1% in hydroalcoholic gel, topical, stratum corneum removed): 100 µM
compound recovered [9]: 60%
decrease of concentration ([10]; 0.05% gel, after 6 months storage at 25 °C/60%RH): 8.0 % of label claim
Largest single impurity (5-isomer re-arrangement product) ([10]; 6 months): 5.1 area %
Largest single impurity (5-isomer re-arrangement product) ([10]; Start): 0.2 area %

CCc1noc(CC)c1C(=O)OC1C(CO)=CC2C(=O)C3(C=C(C)C(O)C13O)C(C)CC1C2C1(C)C (stereo not shown) [compound 8, Ingenol-5-(3,5-Diethylisoxazole-4-Carboxylate)]
20-isomer in equilibrated mixture [1]: 86–88%
fold less potent in neutrophil activation assay (Neutrophil granulocytes): ~56 fold
fold less potent in IL-8 release assay [2]: approximately tenfold
